Measured values: ChEMBL document CHEMBL1649231, “In vitro activities of panduratin A against clinical Staphylococcus strains” (2009)
In brackets after ≈: the same amount, converted by molar mass.

Columns and labels:
Assay type in all cases: functional
Staphylococcus aureus [1] = experiment: Antimicrobial activity against methicillin-resistant Staphylococcus aureus after 24 hrs by broth microdilution method
Method in brief: (§1)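 Clinical isolates came from blood, body fluids, genital secretions, pus or sputum, identified conventionally or by Vitek. MICs were run by CLSI M7-A6 broth microdilution in Mueller-Hinton broth with 5 × 10^5 CFU/ml inoculum. Agents were twofold serially diluted, starting from 10% DMSO. Drug-free and uninoculated controls were included. Plates were incubated aerobically at 37°C for 24 h; MIC is the lowest concentration giving no visible growth.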

Staphylococcus aureus [2] = experiment: Antimicrobial activity against methicillin-susceptible Staphylococcus aureus after 24 hrs by broth microdilution method; method in brief: as §1
Staphylococcus simulans [3] = experiment: Antimicrobial activity against methicillin-resistant coagulase-negative Staphylococcus simulans after 24 hrs by broth microdilution method; method in brief: as §1
[4] = tested on: Staphylococcus haemolyticus; experiment: Bactericidal activity against methicillin-resistant coagulase-negative Staphylococcus haemolyticus after 24 hrs by plate counting method; settings: Staphylococcus haemolyticus, 24 h
[5] = tested on: Staphylococcus haemolyticus; experiment: Antimicrobial activity against methicillin-resistant coagulase-negative Staphylococcus haemolyticus after 24 hrs by broth microdilution method; method in brief: as §1
[6] = tested on: Staphylococcus epidermidis; experiment: Bactericidal activity against methicillin-resistant coagulase-negative Staphylococcus epidermidis after 24 hrs by plate counting method; settings: Staphylococcus epidermidis, 24 h
[7] = tested on: Staphylococcus epidermidis; experiment: Antimicrobial activity against methicillin-resistant coagulase-negative Staphylococcus epidermidis after 24 hrs by broth microdilution method; method in brief: as §1
Staphylococcus hominis [8] = experiment: Bactericidal activity against methicillin-resistant coagulase-negative Staphylococcus hominis after 24 hrs by plate counting method; settings: Staphylococcus hominis, 24 h
Staphylococcus aureus [9] = experiment: Bactericidal activity against methicillin-susceptible Staphylococcus aureus after 24 hrs by plate counting method
Method in brief: (§2)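 Clinical staphylococcal isolates from patient body fluids, blood, genital secretions, pus or sputum; species by conventional methods or Vitek. Twofold dilutions in Mueller-Hinton broth, inoculum 5 × 10^5 CFU/ml, 37°C aerobic 24 h (CLSI M7-A6 microdilution). About 100 μl from each well without visible growth spread on MHA; 37°C 24 h. MBC = lowest concentration giving no growth on agar.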

Staphylococcus hominis [10] = experiment: Antimicrobial activity against methicillin-resistant coagulase-negative Staphylococcus hominis after 24 hrs by broth microdilution method; method in brief: as §1
Staphylococcus aureus [11] = experiment: Bactericidal activity against methicillin-resistant Staphylococcus aureus after 24 hrs by plate counting method
Staphylococcus simulans [12] = experiment: Bactericidal activity against methicillin-resistant coagulase-negative Staphylococcus simulans after 24 hrs by plate counting method; settings: Staphylococcus simulans, 24 h; method in brief: as §2
Mammaliicoccus sciuri [13] = experiment: Antimicrobial activity against methicillin-resistant coagulase-negative Staphylococcus sciuri after 24 hrs by broth microdilution method; method in brief: as §1
Mammaliicoccus sciuri [14] = experiment: Bactericidal activity against methicillin-resistant coagulase-negative Staphylococcus sciuri after 24 hrs by plate counting method; settings: Mammaliicoccus sciuri, 24 h; method in brief: as §2
Staphylococcus hominis [15] = experiment: Antimicrobial activity against methicillin-susceptible coagulase-negative Staphylococcus hominis after 24 hrs by broth microdilution method; method in brief: as §1
Staphylococcus hominis [16] = experiment: Bactericidal activity against methicillin-susceptible coagulase-negative Staphylococcus hominis after 24 hrs by plate counting method; method in brief: as §2
[17] = tested on: Staphylococcus epidermidis; experiment: Antimicrobial activity against methicillin-susceptible coagulase-negative Staphylococcus epidermidis after 24 hrs by broth microdilution method; method in brief: as §1
[18] = tested on: Staphylococcus epidermidis; experiment: Bactericidal activity against methicillin-susceptible coagulase-negative Staphylococcus epidermidis after 24 hrs by plate counting method; method in brief: as §2
[19] = tested on: Staphylococcus haemolyticus; experiment: Antimicrobial activity against methicillin-susceptible coagulase-negative Staphylococcus haemolyticus after 24 hrs by broth microdilution method; method in brief: as §1
[20] = tested on: Staphylococcus haemolyticus; experiment: Bactericidal activity against methicillin-susceptible coagulase-negative Staphylococcus haemolyticus after 24 hrs by plate counting method; method in brief: as §2
Staphylococcus simulans [21] = experiment: Antimicrobial activity against methicillin-susceptible coagulase-negative Staphylococcus simulans after 24 hrs by broth microdilution method; method in brief: as §1
Staphylococcus simulans [22] = experiment: Bactericidal activity against methicillin-susceptible coagulase-negative Staphylococcus simulans after 24 hrs by plate counting method; method in brief: as §2
Mammaliicoccus sciuri [23] = experiment: Antimicrobial activity against methicillin-susceptible coagulase-negative Staphylococcus sciuri after 24 hrs by broth microdilution method; method in brief: as §1
Mammaliicoccus sciuri [24] = experiment: Bactericidal activity against methicillin-susceptible coagulase-negative Staphylococcus sciuri after 24 hrs by plate counting method; method in brief: as §2

Cc1ccc(C(C)C)c(O)c1 [THYMOL]
MIC50 (Staphylococcus aureus [1]): 128 µg/mL (≈ 852 µM) | MIC90 (Staphylococcus aureus [1]): 128 µg/mL (≈ 852 µM) | MIC50 (Staphylococcus aureus [2]): 128 µg/mL (≈ 852 µM) | MIC90 (Staphylococcus aureus [2]): 128 µg/mL (≈ 852 µM) | MIC50 (Staphylococcus simulans [3]): 64 µg/mL (≈ 426 µM) | MIC90 (Staphylococcus simulans [3]): 128 µg/mL (≈ 852 µM) | MBC [4]: 64 µg/mL (≈ 426 µM) | MIC50 [5]: 64 µg/mL (≈ 426 µM) | MIC90 [5]: 128 µg/mL (≈ 852 µM) | MBC [6]: 64 µg/mL (≈ 426 µM) | MIC50 [7]: 64 µg/mL (≈ 426 µM) | MIC90 [7]: 128 µg/mL (≈ 852 µM) | MBC (Staphylococcus hominis [8]): 64 µg/mL (≈ 426 µM) | MBC50 (Staphylococcus aureus [9]): 256 µg/mL (≈ 1700 µM) | MBC90 (Staphylococcus aureus [9]): 512 µg/mL (≈ 3410 µM) | MBC (Staphylococcus aureus [9]; Staphylococcus aureus, 24 h): 128 µg/mL (≈ 852 µM) | MIC50 (Staphylococcus hominis [10]): 64 µg/mL (≈ 426 µM) | MIC90 (Staphylococcus hominis [10]): 128 µg/mL (≈ 852 µM) | MBC50 (Staphylococcus aureus [11]): 512 µg/mL (≈ 3410 µM) | MBC (Staphylococcus aureus [11]; Staphylococcus aureus, 24 h): 256 µg/mL (≈ 1700 µM) | MBC (Staphylococcus simulans [12]): 64 µg/mL (≈ 426 µM) | MIC50 (Mammaliicoccus sciuri [13]): 64 µg/mL (≈ 426 µM) | MIC90 (Mammaliicoccus sciuri [13]): 128 µg/mL (≈ 852 µM) | MBC (Mammaliicoccus sciuri [14]): 64 µg/mL (≈ 426 µM) | MIC50 (Staphylococcus hominis [15]): 64 µg/mL (≈ 426 µM) | MIC90 (Staphylococcus hominis [15]): 64 µg/mL (≈ 426 µM) | MBC50 (Staphylococcus hominis [16]): 256 µg/mL (≈ 1700 µM) | MBC90 (Staphylococcus hominis [16]): 512 µg/mL (≈ 3410 µM) | MBC (Staphylococcus hominis [16]; Staphylococcus hominis, 24 h): 64 µg/mL (≈ 426 µM) | MIC50 [17]: 64 µg/mL (≈ 426 µM) | MIC90 [17]: 64 µg/mL (≈ 426 µM) | MBC50 [18]: 256 µg/mL (≈ 1700 µM) | MBC90 [18]: 512 µg/mL (≈ 3410 µM) | MBC ([18]; Staphylococcus epidermidis, 24 h): 64 µg/mL (≈ 426 µM) | MIC50 [19]: 64 µg/mL (≈ 426 µM) | MIC90 [19]: 64 µg/mL (≈ 426 µM) | MBC50 [20]: 256 µg/mL (≈ 1700 µM) | MBC90 [20]: 512 µg/mL (≈ 3410 µM) | MBC ([20]; Staphylococcus haemolyticus, 24 h): 64 µg/mL (≈ 426 µM) | MIC50 (Staphylococcus simulans [21]): 64 µg/mL (≈ 426 µM) | MIC90 (Staphylococcus simulans [21]): 64 µg/mL (≈ 426 µM) | MBC50 (Staphylococcus simulans [22]): 256 µg/mL (≈ 1700 µM) | MBC90 (Staphylococcus simulans [22]): 512 µg/mL (≈ 3410 µM) | MBC (Staphylococcus simulans [22]; Staphylococcus simulans, 24 h): 64 µg/mL (≈ 426 µM) | MIC50 (Mammaliicoccus sciuri [23]): 64 µg/mL (≈ 426 µM) | MIC90 (Mammaliicoccus sciuri [23]): 64 µg/mL (≈ 426 µM) | MBC50 (Mammaliicoccus sciuri [24]): 256 µg/mL (≈ 1700 µM) | MBC90 (Mammaliicoccus sciuri [24]): 512 µg/mL (≈ 3410 µM) | MBC (Mammaliicoccus sciuri [24]; Mammaliicoccus sciuri, 24 h): 64 µg/mL (≈ 426 µM)
